# Experimental data published in ChEMBL document CHEMBL3045942, “Design, synthesis, and anti-tobacco mosaic virus (TMV) activity of phenanthroindolizidines and their analogues” (2012).
# Columns and labels:
# Format in all cases: functional
# Tobacco mosaic virus [1] = test: Antiviral activity against Tobacco mosaic virus (TMV) assessed as inhibition at 1 ug/mL
# Tobacco mosaic virus [2] = test: In vivo antiviral activity against Tobacco mosaic virus (TMV) inoculated right side of Nicotiana tabacum L. leaves assessed as protection effect at 500 ug/mL preincubated 12 hr before viral challenge measured after 3 to 4 days
# Outline: (§1)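 Protective test on same-age growing Xanthi nc tobacco leaves. Compound solution was smeared on the left half and solvent on the right half as control. After 12 h, leaves were inoculated with TMV applied by brush. Inhibition % = (mean control lesions − mean treated lesions)/mean control lesions × 100. Three replicates.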
# Tobacco mosaic virus [3] = test: Antiviral activity against Tobacco mosaic virus (TMV) inoculated in 5-6 growth stage leaf assessed as inhibition effect at 100 ug/mL at 25 degC after 72 hr by half-leaf method
# Outline: (§2)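 Half-leaf assay on fresh leaves of Nicotiana tabacum var. Xanthi nc at the 5–6 growth stage. Leaves were rub-inoculated with leaf juice (TMV 5.88 × 10−2 μg mL−1) and cut in halves along the main vein. One half was immersed in compound solution and the other in double-distilled water for 20 min, then kept at 25 °C for 72 h. Inhibition % = (mean control lesions − mean treated lesions)/mean control lesions × 100. At least 3 replicates.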
# Tobacco mosaic virus [4] = test: In vivo antiviral activity against Tobacco mosaic virus (TMV) pre-inoculated Nicotiana tabacum L. leaves assessed as curative effect at 100 ug/mL measured after 3 to 4 days
# Outline: (§3)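 Curative test on same-age growing Xanthi nc leaves. Whole leaves were first inoculated with TMV (6.0 × 10−3 mg mL−1), then washed with water and dried. Compound solution was smeared on the left half and solvent on the right half as control. Local lesions were counted 3–4 days after inoculation, and inhibition % was derived from mean lesion numbers. Three replicates.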
# Tobacco mosaic virus [5] = test: In vivo antiviral activity against Tobacco mosaic virus (TMV) pre-inoculated Nicotiana tabacum L. leaves assessed as curative effect at 500 ug/mL measured after 3 to 4 days; outline: as §3
# Tobacco mosaic virus [6] = test: In vivo antiviral activity against Tobacco mosaic virus (TMV) inoculated right side of Nicotiana tabacum L. leaves assessed as protection effect at 100 ug/mL preincubated 12 hr before viral challenge measured after 3 to 4 days; outline: as §1
# Tobacco mosaic virus [7] = test: In vivo antiviral activity against Tobacco mosaic virus (TMV) inoculated left side of Nicotiana tabacum L. leaves assessed as inactivation effect at 100 ug/mL co-incubated with virus measured after 3 to 4 days
# Outline: (§4)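 Inactivation test in N. tabacum var. Xanthi nc. Virus was mixed with an equal volume of compound solution for 30 min and the mixture inoculated on the left leaf half. The right half received a solvent–virus mixture as control. Local lesions were counted 3–4 days after inoculation. Inhibition % was calculated from mean lesion numbers of control versus treated halves. Three replicates.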
# Tobacco mosaic virus [8] = test: Antiviral activity against Tobacco mosaic virus (TMV) inoculated in 5-6 growth stage leaf assessed as inhibition effect at 500 ug/mL at 25 degC after 72 hr by half-leaf method; outline: as §2
# Tobacco mosaic virus [9] = test: In vivo antiviral activity against Tobacco mosaic virus (TMV) inoculated left side of Nicotiana tabacum L. leaves assessed as inactivation effect at 500 ug/mL co-incubated with virus measured after 3 to 4 days; outline: as §4
# Tobacco mosaic virus [10] = test: Antiviral activity against Tobacco mosaic virus (TMV) assessed as inhibition at 500 ug/mL
# Outline: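 Half-leaf method on fresh Nicotiana tabacum var. Xanthi nc leaves at the 5–6 growth stage. Leaves were inoculated by juice-leaf rubbing with TMV at 5.88 × 10−2 μg mL−1, then cut in halves along the main vein. Halves were immersed 20 min in compound solution or double-distilled water as control, then kept 25 °C for 72 h. Inhibition % = (mean control lesions − mean treated lesions)/mean control lesions × 100. At least 3 replicates.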
SMILES,inhibition at 1 µg/mL (Tobacco mosaic virus [1]) [%],Activity (Tobacco mosaic virus [2]) [%],inhibition at 100 µg/mL (Tobacco mosaic virus [3]) [%],Activity (Tobacco mosaic virus [4]) [%],Activity (Tobacco mosaic virus [5]) [%],Activity (Tobacco mosaic virus [6]) [%],Activity (Tobacco mosaic virus [7]) [%],inhibition at 500 µg/mL (Tobacco mosaic virus [8]) [%],Activity (Tobacco mosaic virus [9]) [%],inhibition at 500 µg/mL (Tobacco mosaic virus [10]) [%]
COc1cc2c3c(c4ccc(O)cc4c2cc1OC)CN1CCC[C@@H]1C3,70,,,,,,,,,
COc1cc2c3c(c4cc(OC)c(OC)cc4c2cc1OC)NC[C@H]1CCCN1C3,,46.5,23.1,28.7,44.6,33.7,12.6,40.4,31.5,
COc1cc2c3c(c4cc(OC)c(OC)cc4c2cc1OC)NC[C@@H]1CCCN1C3,,53.6,18.5,22.7,44.6,28.5,20.3,50,42.5,
COc1cc2cc(C(=O)N3CCC[C@H]3C)c3cc(OC)c(OC)cc3c2cc1OC,,43.3,15.3,6.2,30.1,18.9,9.6,38.4,31.3,
COc1ccc2c3c(c4cc(OC)c(OC)cc4c2c1)CN1CCC[C@H]1C3,,70.2,50,43.7,65.1,51.3,40.3,71.2,59.8,
COc1cc2c3c(c4cc(OC)c(OC)cc4c2cc1OC)NC(=O)[C@@H]1CCCN1C3,,29.7,4.6,0,31.5,7.6,22.2,34.8,32.9,
COc1cc2c3c(c4cc(OC)c(OC)cc4c2cc1OC)C(=O)n1cccc1C3,,21.5,0,0,17.5,5.3,8.5,15.3,22.6,
NC(=O)c1ncn([C@@H]2O[C@H](CO)[C@@H](O)[C@H]2O)n1 [RIBAVIRIN],,38.9,12.5,8.2,36.7,7.5,9.8,40,33.8,
COc1ccc2c3c(c4cc(OC)c(OC)cc4c2c1)CN1CCC[C@@H]1C3,,60.5,32.9,24.5,44.7,31.7,23.6,56.5,48.9,
COc1ccc2c3c(c4cc(OC)c(OC)cc4c2c1)[C@@H](O)[C@H]1CCCN1C3,,39.6,21.6,10.2,34.9,7.3,14.2,43.5,38.5,
COc1ccc2c3c(c4cc(OC)c(OC)cc4c2c1)C[C@@H]1CCCN1C3 [HYPOESTESTATIN 1],,56.4,30.5,26.7,55.5,28.4,37.2,60.2,51.1,
O=C1NCNC(=O)N1,,,,,,,,,,50
COc1ccc2c3c(c4cc(OC)c(OC)cc4c2c1)CN1CCC[C@H]1[C@H]3O,,41.3,29.6,17.2,40,24.5,0,45.2,32.4,
COc1cc2c3c(c4cc(OC)c(OC)cc4c2cc1OC)[C@@H](O)[C@H]1CCCN1C3,,53.9,23,32.8,43.4,26.5,26.7,51.2,49.2,
COc1ccc2c3c(c4cc(OC)c(OC)cc4c2c1)CN1CCC[C@@H]1[C@@H]3O,,54.4,33.1,27.8,56.2,30.2,33.3,47.7,51.2,
COc1ccc2c3c(c4cc(OC)c(OC)cc4c2c1)[C@H](O)[C@@H]1CCCN1C3,,21.2,23,0,19.3,0,0,51.2,24.8,
COc1cc2c3c(c4cc(OC)c(OC)cc4c2cc1OC)[C@H](O)[C@@H]1CCCN1C3,,63.7,34.7,30.6,61.9,20,32.9,62.4,57.8,
CNCC(=O)N[C@@H](CO)C(=O)N[C@H]1[C@H](O)[C@@H](O)[C@H](n2ccc(N)nc2=O)O[C@@H]1C(N)=O [NINGNANMYCIN],,66.6,30.4,18.9,56,25.2,37.7,71.4,68.5,
COc1ccc2c3c(c4cc(OC)c(OC)cc4c2c1)C[C@H]1CCCN1C3 [(-)-ANTOFINE],,45.5,27.4,19.4,46,20.4,15.3,52.8,42.7,
COc1cc2c3c(c4cc(OC)c(OC)cc4c2cc1OC)NC(=O)[C@H]1CCCN1C3,,36.4,20,18.9,35.7,19.7,21.2,32.2,34.9,
CC(=O)N1CN(C(C)=O)C(=O)NC1=O,,,,,,,,,,50
COc1cc2c3c(c4cc(OC)c(OC)cc4c2cc1OC)C(=O)N1CCC[C@H]1C3,,43.5,30.9,14.8,30.1,23.4,20.5,48.1,37,
COc1cc2c3c(c4cc(OC)c(OC)cc4c2cc1OC)CN1CCC[C@H]1C3 [(S)-TYLOPHORINE],,56.8,36.9,37,53.8,28.6,34.2,54.1,50.5,
COc1cc2c3c(c4cc(OC)c(OC)cc4c2cc1OC)CN1CCC[C@@H]1C3 [TYLOPHORINE],,47.6,21.1,26.4,44.2,22.5,15.1,49.7,39,
COc1cc2cc(CN3CCC[C@H]3C)c3cc(OC)c(OC)cc3c2cc1OC,,39.6,0,0,25.8,13.1,0,29.8,25.2,
